Calls of active or inactive are those of the source. The calls are words filed in the database; no cut-off is given here.
What was measured:
[1] = target: T1, Acyl-homoserine-lactone synthase (Pseudomonas aeruginosa (strain ATCC 15692 / PAO1 / 1C / PRS 101 / LMG12228)) (UniProt P33883); experiment: Modulation of Pseudomonas aeruginosa lacZ-fused lasI expressed in Escherichia coli DH5alpha co-expressing pBAD-lasR assessed as 3-oxo-C12-AHL-induced effect at 0.39 mM after 3 hrs by beta-galactosidase assay relative to control
T1 sequence (whole entry): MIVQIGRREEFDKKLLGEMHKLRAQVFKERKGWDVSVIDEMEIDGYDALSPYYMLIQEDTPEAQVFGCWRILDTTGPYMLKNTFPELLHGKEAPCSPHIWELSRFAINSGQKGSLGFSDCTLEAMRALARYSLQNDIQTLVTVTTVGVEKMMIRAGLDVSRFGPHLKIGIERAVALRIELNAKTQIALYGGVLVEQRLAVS
Outline: (§1)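 E. coli DH5α carrying pSC11 (PlasI-lacZ translational fusion) and pJN105L (PBAD-lasR) was grown overnight in LB with ampicillin (100 μg/ml) and gentamicin (15 μg/ml), then diluted to OD600 0.150. Arabinose (0.2% w/v), 3-oxo-C12-AHL (2 μM) and test compound or DMSO were added. Cultures were shaken 3 h at 37 °C. β-Galactosidase activity was read in Miller units and expressed as % of the solvent sample. Triplicates per biological replicate, repeated at least twice; paired two-tailed t-test.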

[2] = target: 3-(3-hydroxydecanoyloxy)decanoate synthase (Pseudomonas aeruginosa (strain ATCC 15692 / PAO1 / 1C / PRS 101 / LMG12228)) (UniProt Q51559); experiment: Modulation of Pseudomonas aeruginosa lacZ-fused rhlA expressed in Escherichia coli DH5alpha co-expressing Ptac-rhlR assessed as C4-AHL-induced effect at 0.58 mM after 4 hrs by beta-galactosidase assay relative to control
Outline: (§2)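 E. coli DH5α carrying pECP61.5 (Ptac-rhlR, PrhlA-lacZ), grown overnight in LB with ampicillin 100 μg/ml and diluted to OD600 0.150. At OD600 1.0, 1 mM IPTG, 2 μM C4-HSL and compound or DMSO were added. Cultures were shaken 4 h at 37 °C, then β-galactosidase was read in Miller units. Activity is % of solvent sample, from triplicates per biological replicate, with at least two repeats.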

[3] = target: T1, Acyl-homoserine-lactone synthase (Pseudomonas aeruginosa (strain ATCC 15692 / PAO1 / 1C / PRS 101 / LMG12228)); experiment: Modulation of Pseudomonas aeruginosa lacZ-fused lasI expressed in Escherichia coli DH5alpha co-expressing pBAD-lasR assessed as 3-oxo-C12-AHL-induced effect at 0.58 mM after 3 hrs by beta-galactosidase assay relative to control; outline: as §1
[4] = target: 3-(3-hydroxydecanoyloxy)decanoate synthase (Pseudomonas aeruginosa (strain ATCC 15692 / PAO1 / 1C / PRS 101 / LMG12228)) (UniProt Q51559); experiment: Modulation of Pseudomonas aeruginosa lacZ-fused rhlA expressed in Escherichia coli DH5alpha co-expressing Ptac-rhlR assessed as C4-AHL-induced effect at 0.78 mM after 4 hrs by beta-galactosidase assay relative to control; outline: as §2
[5] = target: T1, Acyl-homoserine-lactone synthase (Pseudomonas aeruginosa (strain ATCC 15692 / PAO1 / 1C / PRS 101 / LMG12228)); experiment: Modulation of Pseudomonas aeruginosa lacZ-fused lasI expressed in Escherichia coli DH5alpha co-expressing pBAD-lasR assessed as 3-oxo-C12-AHL-induced effect at 0.19 mM after 3 hrs by beta-galactosidase assay relative to control; outline: as §1
[6] = target: 3-(3-hydroxydecanoyloxy)decanoate synthase (Pseudomonas aeruginosa (strain ATCC 15692 / PAO1 / 1C / PRS 101 / LMG12228)) (UniProt Q51559); experiment: Modulation of Pseudomonas aeruginosa lacZ-fused rhlA expressed in Escherichia coli DH5alpha co-expressing Ptac-rhlR assessed as C4-AHL-induced effect at 0.19 mM after 4 hrs by beta-galactosidase assay relative to control
Outline: (§3)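 rhl reporter: E. coli DH5α carrying pECP61.5 (Ptac-rhlR, PrhlA-lacZ) was grown overnight in LB with ampicillin (100 μg/ml) only, then diluted to OD600 0.150. It was induced with 1 mM IPTG, and 2 μM C4-HSL plus compound or DMSO were added at OD600 1.0. Cultures were shaken 4 h at 37 °C. β-Galactosidase activity was read in Miller units as % of the solvent sample. Triplicates per biological replicate, at least two repeats; paired two-tailed t-test.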

[7] = target: T1, Acyl-homoserine-lactone synthase (Pseudomonas aeruginosa (strain ATCC 15692 / PAO1 / 1C / PRS 101 / LMG12228)); experiment: Modulation of Pseudomonas aeruginosa lacZ-fused lasI expressed in Escherichia coli DH5alpha co-expressing pBAD-lasR assessed as 3-oxo-C12-AHL-induced effect at 0.78 mM after 3 hrs by beta-galactosidase assay relative to control; outline: as §1
[8] = target: 3-(3-hydroxydecanoyloxy)decanoate synthase (Pseudomonas aeruginosa (strain ATCC 15692 / PAO1 / 1C / PRS 101 / LMG12228)) (UniProt Q51559); experiment: Modulation of Pseudomonas aeruginosa lacZ-fused rhlA expressed in Escherichia coli DH5alpha co-expressing Ptac-rhlR assessed as C4-AHL-induced effect at 0.39 mM after 4 hrs by beta-galactosidase assay relative to control; outline: as §3
[9] = target: T1, Acyl-homoserine-lactone synthase (Pseudomonas aeruginosa (strain ATCC 15692 / PAO1 / 1C / PRS 101 / LMG12228)); experiment: Modulation of Pseudomonas aeruginosa lacZ-fused lasI expressed in Escherichia coli DH5alpha co-expressing pBAD-lasR assessed as 3-oxo-C12-AHL-induced effect at 0.77 mM after 3 hrs by beta-galactosidase assay relative to control; outline: as §1
[10] = target: 3-(3-hydroxydecanoyloxy)decanoate synthase (Pseudomonas aeruginosa (strain ATCC 15692 / PAO1 / 1C / PRS 101 / LMG12228)) (UniProt Q51559); experiment: Modulation of Pseudomonas aeruginosa lacZ-fused rhlA expressed in Escherichia coli DH5alpha co-expressing Ptac-rhlR assessed as C4-AHL-induced effect at 0.77 mM after 4 hrs by beta-galactosidase assay relative to control; outline: as §2
[11] = target: T1, Acyl-homoserine-lactone synthase (Pseudomonas aeruginosa (strain ATCC 15692 / PAO1 / 1C / PRS 101 / LMG12228)); experiment: Modulation of Pseudomonas aeruginosa lacZ-fused lasI expressed in Escherichia coli DH5alpha co-expressing pBAD-lasR assessed as 3-oxo-C12-AHL-induced effect at 0.86 mM after 3 hrs by beta-galactosidase assay relative to control; outline: as §1
[12] = target: T1, Acyl-homoserine-lactone synthase (Pseudomonas aeruginosa (strain ATCC 15692 / PAO1 / 1C / PRS 101 / LMG12228)); experiment: Modulation of Pseudomonas aeruginosa lacZ-fused lasI expressed in Escherichia coli DH5alpha co-expressing pBAD-lasR assessed as 3-oxo-C12-AHL-induced effect at 1.14 mM after 3 hrs by beta-galactosidase assay relative to control; outline: as §1
[13] = target: 3-(3-hydroxydecanoyloxy)decanoate synthase (Pseudomonas aeruginosa (strain ATCC 15692 / PAO1 / 1C / PRS 101 / LMG12228)) (UniProt Q51559); experiment: Modulation of Pseudomonas aeruginosa lacZ-fused rhlA expressed in Escherichia coli DH5alpha co-expressing Ptac-rhlR assessed as C4-AHL-induced effect at 0.86 mM after 4 hrs by beta-galactosidase assay relative to control; outline: as §2
[14] = target: T1, Acyl-homoserine-lactone synthase (Pseudomonas aeruginosa (strain ATCC 15692 / PAO1 / 1C / PRS 101 / LMG12228)); experiment: Modulation of Pseudomonas aeruginosa lacZ-fused lasI expressed in Escherichia coli DH5alpha co-expressing pBAD-lasR assessed as 3-oxo-C12-AHL-induced effect at 0.29 mM after 3 hrs by beta-galactosidase assay relative to control; outline: as §1
[15] = target: T1, Acyl-homoserine-lactone synthase (Pseudomonas aeruginosa (strain ATCC 15692 / PAO1 / 1C / PRS 101 / LMG12228)); experiment: Modulation of Pseudomonas aeruginosa lacZ-fused lasI expressed in Escherichia coli DH5alpha co-expressing pBAD-lasR assessed as 3-oxo-C12-AHL-induced effect at 0.57 mM after 3 hrs by beta-galactosidase assay relative to control; outline: as §1
[16] = target: 3-(3-hydroxydecanoyloxy)decanoate synthase (Pseudomonas aeruginosa (strain ATCC 15692 / PAO1 / 1C / PRS 101 / LMG12228)) (UniProt Q51559); experiment: Modulation of Pseudomonas aeruginosa lacZ-fused rhlA expressed in Escherichia coli DH5alpha co-expressing Ptac-rhlR assessed as C4-AHL-induced effect at 0.29 mM after 4 hrs by beta-galactosidase assay relative to control; outline: as §3
[17] = target: T1, Acyl-homoserine-lactone synthase (Pseudomonas aeruginosa (strain ATCC 15692 / PAO1 / 1C / PRS 101 / LMG12228)); experiment: Modulation of Pseudomonas aeruginosa lacZ-fused lasI expressed in Escherichia coli DH5alpha co-expressing pBAD-lasR at 0.29 to 0.86 mM after 3 hrs by beta-galactosidase assay relative to control; outline: as §1
[18] = target: 3-(3-hydroxydecanoyloxy)decanoate synthase (Pseudomonas aeruginosa (strain ATCC 15692 / PAO1 / 1C / PRS 101 / LMG12228)) (UniProt Q51559); experiment: Modulation of Pseudomonas aeruginosa lacZ-fused rhlA expressed in Escherichia coli DH5alpha co-expressing Ptac-rhlR assessed as C4-AHL-induced effect at 0.57 mM after 4 hrs by beta-galactosidase assay relative to control; outline: as §3
[19] = target: 3-(3-hydroxydecanoyloxy)decanoate synthase (Pseudomonas aeruginosa (strain ATCC 15692 / PAO1 / 1C / PRS 101 / LMG12228)) (UniProt Q51559); experiment: Modulation of Pseudomonas aeruginosa lacZ-fused rhlA expressed in Escherichia coli DH5alpha co-expressing Ptac-rhlR assessed as C4-AHL-induced effect at 1.14 mM after 4 hrs by beta-galactosidase assay relative to control; outline: as §2
[20] = target: T1, Acyl-homoserine-lactone synthase (Pseudomonas aeruginosa (strain ATCC 15692 / PAO1 / 1C / PRS 101 / LMG12228)); experiment: Modulation of Pseudomonas aeruginosa lacZ-fused lasI expressed in Escherichia coli DH5alpha co-expressing pBAD-lasR assessed as 3-oxo-C12-AHL-induced effect at 0.46 mM after 3 hrs by beta-galactosidase assay relative to control; outline: as §1
[21] = target: 3-(3-hydroxydecanoyloxy)decanoate synthase (Pseudomonas aeruginosa (strain ATCC 15692 / PAO1 / 1C / PRS 101 / LMG12228)) (UniProt Q51559); experiment: Modulation of Pseudomonas aeruginosa lacZ-fused rhlA expressed in Escherichia coli DH5alpha co-expressing Ptac-rhlR assessed as C4-AHL-induced effect at 0.46 mM after 4 hrs by beta-galactosidase assay relative to control; outline: as §3
[22] = target: 3-(3-hydroxydecanoyloxy)decanoate synthase (Pseudomonas aeruginosa (strain ATCC 15692 / PAO1 / 1C / PRS 101 / LMG12228)) (UniProt Q51559); experiment: Modulation of Pseudomonas aeruginosa lacZ-fused rhlA expressed in Escherichia coli DH5alpha co-expressing Ptac-rhlR assessed as C4-AHL-induced effect at 0.92 mM after 4 hrs by beta-galactosidase assay relative to control; outline: as §2
[23] = target: 3-(3-hydroxydecanoyloxy)decanoate synthase (Pseudomonas aeruginosa (strain ATCC 15692 / PAO1 / 1C / PRS 101 / LMG12228)) (UniProt Q51559); experiment: Modulation of Pseudomonas aeruginosa lacZ-fused rhlA expressed in Escherichia coli DH5alpha co-expressing Ptac-rhlR assessed as C4-AHL-induced effect at 0.69 mM after 4 hrs by beta-galactosidase assay relative to control; outline: as §2
[24] = target: T1, Acyl-homoserine-lactone synthase (Pseudomonas aeruginosa (strain ATCC 15692 / PAO1 / 1C / PRS 101 / LMG12228)); experiment: Modulation of Pseudomonas aeruginosa lacZ-fused lasI expressed in Escherichia coli DH5alpha co-expressing pBAD-lasR assessed as 3-oxo-C12-AHL-induced effect at 0.23 mM after 3 hrs by beta-galactosidase assay relative to control; outline: as §1
[25] = target: 3-(3-hydroxydecanoyloxy)decanoate synthase (Pseudomonas aeruginosa (strain ATCC 15692 / PAO1 / 1C / PRS 101 / LMG12228)) (UniProt Q51559); experiment: Modulation of Pseudomonas aeruginosa lacZ-fused rhlA expressed in Escherichia coli DH5alpha co-expressing Ptac-rhlR assessed as C4-AHL-induced effect at 0.23 mM after 4 hrs by beta-galactosidase assay relative to control; outline: as §3
[26] = target: T1, Acyl-homoserine-lactone synthase (Pseudomonas aeruginosa (strain ATCC 15692 / PAO1 / 1C / PRS 101 / LMG12228)); experiment: Modulation of Pseudomonas aeruginosa lacZ-fused lasI expressed in Escherichia coli DH5alpha co-expressing pBAD-lasR assessed as 3-oxo-C12-AHL-induced effect at 0.69 mM after 3 hrs by beta-galactosidase assay relative to control; outline: as §1
[27] = target: T1, Acyl-homoserine-lactone synthase (Pseudomonas aeruginosa (strain ATCC 15692 / PAO1 / 1C / PRS 101 / LMG12228)); experiment: Modulation of Pseudomonas aeruginosa lacZ-fused lasI expressed in Escherichia coli DH5alpha co-expressing pBAD-lasR assessed as 3-oxo-C12-AHL-induced effect at 0.92 mM after 3 hrs by beta-galactosidase assay relative to control; outline: as §1

CCCCCCCCCSC[C@@H]1CCC(=O)N1
Activity [1]: 26% | Activity [2]: 108% | Activity [3]: 18% | Activity [4]: 137% | Activity [5]: 72% | Activity [6]: 95% | Activity [7]: 6% | Activity [8]: 115%

CCCCCCCCCSC[C@@H]1CCC(O)N1 (mixture of isomers)
Activity [1]: 65% | Activity [2]: 100% | Activity [3]: 57% | Activity [5]: 74% | Activity [6]: 93% | Activity [9]: 47% | Activity [8]: 80% | Activity [10]: 99%

CCCSC[C@@H]1CCC(O)N1 (mixture of isomers)
Activity [11]: 31% | Activity [12]: 11% | Activity [13]: 41% | Activity [14]: 228% | Activity [15]: 115% | Activity [16]: 121% | Activity [17]: inactive | Activity [18]: 138% | Activity [19]: 9%

CCCCCCSC[C@@H]1CCC(O)N1 (mixture of isomers)
Activity [20]: 0% | Activity [21]: 0.2% | Activity [22]: 0% | Activity [23]: 0% | Activity [24]: 109% | Activity [25]: 26% | Activity [26]: 0% | Activity [27]: 0%
